Experimental data of several laboratories.
Lines come from different studies, so protocols differ. Converted amounts (≈) assume the structure as drawn.

Structure (SMILES)	organism	test	system	setting	endpoint	result
CCCC1CCC2(CC1)SC(C)C(=O)N2NC(=O)c1[nH]c2ccc(Cl)cc2c1-c1ccccc1 (stereo not shown)	Enterovirus B	viral replication, inhibitor	Vero, B4		EC50	> 100 µM
C[n+]1c(/C=C/c2ccc(O)cc2)cc(/C=C2\Sc3ccccc3N2CCCN2CCCC2)c2ccccc21.[I-]	Acinetobacter baumannii	microbial growth, broth dilution	ATCC19606	drug-resistant strain	MIC	> 64 µg/mL
CC(=O)C1=C(O)C(CC(C)C)NC1=O (stereo not shown)	Proteus mirabilis	microbial growth	ATCC25933		MIC	> 200 µg/mL
O=C(NN1C(=O)CSC12CCCCC2)c1[nH]c2ccc(Cl)cc2c1-c1ccccc1	Enterovirus B	viral replication, inhibitor	Vero, B4		EC50	> 100 µM
COC(=O)c1cc(-c2cccc(NC(=O)Nc3ccc(F)cc3)c2)on1	Acinetobacter baumannii	microbial growth, broth dilution	BAA1605		MIC	> 64 µg/mL
C=C1CC[C@H](O)C/C1=C/C=C1\CCC[C@]2(C)[C@@H]([C@H](C)CCCC(C)C)CC[C@@H]12	Hepatitis C virus	viral replication, inhibitor, luciferase	BM4-5, GETYPE1B	72 h, replicon	EC50	6.1 µM
CC1(C)S[C@@H]2[C@H](NC(=O)[C@H](N)c3ccccc3)C(=O)N2[C@H]1C(=O)O	Acinetobacter baumannii	microbial growth, broth dilution	ATCC19606	drug-resistant strain	MIC	64 µg/mL (≈ 183 µM)
COc1nc(N)nc2c1ncn2[C@@H]1O[C@H](COP(=O)(N[C@@H](C)C(=O)OCC(C)(C)C)Oc2cccc3ccccc23)[C@@H](O)[C@@]1(C)O (stereo partly shown)	Hepatitis C virus	viral replication, inhibitor	GETYPE1A	96 h, replicon	EC90	4 nM
CCC1CCC2(CC1)SC(C)C(=O)N2NC(=O)c1[nH]c2ccc(Cl)cc2c1-c1ccccc1 (stereo not shown)	Enterovirus B	viral replication, inhibitor	Vero, B4		EC50	> 100 µM
COC(=O)c1cc(-c2cccc(NC(=O)Nc3ccc(F)c(F)c3)c2)on1	Acinetobacter baumannii	microbial growth, broth dilution	BAA1605		MIC	> 64 µg/mL
CC1SC2(CCCC2)N(NC(=O)c2[nH]c3ccc(Cl)cc3c2-c2ccccc2)C1=O (stereo not shown)	Enterovirus B	viral replication, inhibitor	Vero, B4		EC50	> 100 µM
CCCCCCNC(=S)Nc1cccc(-c2cc(C(=O)OC)no2)c1	Acinetobacter baumannii	microbial growth, broth dilution	BAA1605		MIC	> 64 µg/mL
C=C1CC[C@H](O)C/C1=C/C=C1\CCC[C@]2(C)[C@@H]([C@H](C)/C=C/[C@H](C)C(C)C)CC[C@@H]12	Hepatitis C virus	viral replication, inhibitor, luciferase	GETYPE2A	5 days, replicon	EC50	13 µM
CCC1CCC2(CC1)SCC(=O)N2NC(=O)c1[nH]c2ccc(Cl)cc2c1-c1ccccc1 (stereo not shown)	Enterovirus B	viral replication, inhibitor	Vero, B4		EC50	> 100 µM
C[n+]1c(/C=C/c2ccc(O)cc2)cc(/C=C2\Sc3ccccc3N2CCCN2CCOCC2)c2ccccc21.[I-]	Acinetobacter baumannii	microbial growth, broth dilution	ATCC19606	drug-resistant strain	MIC	> 64 µg/mL
COC(=O)c1cc(-c2cccc(NC(=O)Nc3c(C)cccc3C)c2)on1	Acinetobacter baumannii	microbial growth, broth dilution	BAA1605		MIC	> 64 µg/mL
CSc1ccc(/C=C/c2cc(/C=C3\Sc4ccccc4N3CCCN3CCCC3)c3ccccc3[n+]2C)cc1.[I-]	Acinetobacter baumannii	microbial growth, broth dilution	ATCC19606	drug-resistant strain	MIC	64 µg/mL
CC1CC(C)(C)CC2(C1)SCC(=O)N2NC(=O)c1[nH]c2ccc(Cl)cc2c1-c1ccccc1 (stereo not shown)	Enterovirus B	viral replication, inhibitor	Vero, B4		EC50	> 100 µM
COC(=O)c1cc(-c2cccc(NC(=O)Nc3cccc(Cl)c3Cl)c2)on1	Acinetobacter baumannii	microbial growth, broth dilution	BAA1605		MIC	> 64 µg/mL
Cc1c(NN=C(C#N)C2=NC(=O)CS2)c(=O)n(-c2ccccc2)n1C	Acinetobacter baumannii	microbial killing, broth dilution			MBC	0.25 µg/mL (≈ 0.705 µM)
CC(C)S(=O)(=O)n1c(N)nc2ccc(/C(=N/O)c3ccccc3)cc21	Enterovirus B	viral replication, inhibitor	Vero 76, B3		EC50	< 0.01 µM
CC1CCC2(CC1)SC(C)C(=O)N2NC(=O)c1[nH]c2ccc(Cl)cc2c1-c1ccccc1 (stereo not shown)	Enterovirus B	viral replication, inhibitor	Vero, B4		EC50	> 100 µM
COC(=O)c1cc(-c2cccc(NC(=O)Nc3ccc(Cl)cc3)c2)on1	Acinetobacter baumannii	microbial growth, broth dilution	BAA1605		MIC	> 64 µg/mL
CC(C)(C)C1CCC2(CC1)SCC(=O)N2NC(=O)c1[nH]c2ccc(Cl)cc2c1-c1ccccc1 (stereo not shown)	Enterovirus B	viral replication, inhibitor	Vero, B4		EC50	> 100 µM
COC(=O)c1cc(-c2cccc(NC(=O)Nc3ccccc3)c2)on1	Acinetobacter baumannii	microbial growth, broth dilution	BAA1605		MIC	> 64 µg/mL
CC(C)(CO)C(=O)SCCOP(=O)(NCc1ccccc1)OC[C@H]1O[C@@H](n2cnc3c(=O)[nH]c(N)nc32)[C@](C)(O)[C@@H]1O (mixture of isomers)	Hepatitis C virus	viral replication, inhibitor	Huh-7, GETYPE1	replicon	EC90	900 nM
COC(=O)c1cc(-c2cccc(NC(=O)Nc3cccc(F)c3)c2)on1	Acinetobacter baumannii	microbial growth, broth dilution	BAA1605		MIC	> 64 µg/mL
C=C1/C(=C\C=C2/CCC[C@]3(C)[C@@H]([C@H](C)CCCC(C)(C)O)CC[C@@H]23)C[C@@H](O)C[C@@H]1O	Hepatitis C virus	viral replication, inhibitor, luciferase	BM4-5, GETYPE1B	72 h, replicon	EC50	3.19 µM
